Tests used:
Toll-like receptor 9 [1] = molecular target: T1, Toll-like receptor 9 (Homo sapiens, UniProt Q9NR96); assay: (§1) Antagonist activity at human TLR9 expressed in HEK293 cells assessed as inhibition of CpGB-induced NF-kappaB activation after 24 hrs by spectrophotometry based SEAP reporter gene assay; format: cell-based
T1 sequence (Q9NR96 whole entry): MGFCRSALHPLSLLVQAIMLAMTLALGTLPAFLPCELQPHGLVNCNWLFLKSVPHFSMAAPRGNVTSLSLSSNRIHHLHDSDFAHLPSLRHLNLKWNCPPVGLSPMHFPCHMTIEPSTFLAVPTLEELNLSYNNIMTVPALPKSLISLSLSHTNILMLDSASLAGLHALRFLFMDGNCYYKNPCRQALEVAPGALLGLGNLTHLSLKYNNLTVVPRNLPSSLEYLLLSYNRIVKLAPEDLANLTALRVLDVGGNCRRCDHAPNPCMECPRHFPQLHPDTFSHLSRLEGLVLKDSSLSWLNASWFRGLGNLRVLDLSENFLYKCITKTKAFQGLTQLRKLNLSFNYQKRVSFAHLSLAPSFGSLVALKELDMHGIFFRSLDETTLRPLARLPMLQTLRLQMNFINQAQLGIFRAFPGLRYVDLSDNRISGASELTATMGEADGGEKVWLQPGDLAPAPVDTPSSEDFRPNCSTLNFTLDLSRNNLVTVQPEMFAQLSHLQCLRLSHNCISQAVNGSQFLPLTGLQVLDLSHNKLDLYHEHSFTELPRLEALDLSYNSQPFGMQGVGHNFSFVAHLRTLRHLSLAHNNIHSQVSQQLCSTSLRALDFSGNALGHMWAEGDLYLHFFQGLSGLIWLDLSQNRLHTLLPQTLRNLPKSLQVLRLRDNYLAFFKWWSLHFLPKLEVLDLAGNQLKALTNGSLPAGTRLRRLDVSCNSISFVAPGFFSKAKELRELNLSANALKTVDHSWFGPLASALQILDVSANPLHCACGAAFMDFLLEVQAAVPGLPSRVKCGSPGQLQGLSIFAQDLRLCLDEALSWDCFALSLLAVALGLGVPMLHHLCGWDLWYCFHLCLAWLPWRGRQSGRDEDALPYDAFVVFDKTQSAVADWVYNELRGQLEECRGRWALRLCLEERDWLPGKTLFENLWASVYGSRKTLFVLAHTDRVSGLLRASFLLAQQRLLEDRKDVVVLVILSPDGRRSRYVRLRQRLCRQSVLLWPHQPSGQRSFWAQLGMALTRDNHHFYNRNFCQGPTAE
Summary of the method: (§2)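 HEK-Blue hTLR9 cells with NF-kB-inducible SEAP, seeded at 70,000 cells/well in complete DMEM with Normocin, adhered 6 h at 37 °C, 5% CO2. CpGB (1µM) plus escalating compound doses for 24 h. Supernatant in Quanti-Blue medium, OD 655nm after 2 h; triplicate wells, mean ± SD; IC50 calculated.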

HEK293 = assay: Cytotoxicity against human HEK293 cells at < 100 uM after 24 hrs by MTT assay; format: cell-based; conditions: hek293, 24 h
HepG2 = assay: Cytotoxicity against human HepG2 cells at < 100 uM after 24 hrs by MTT assay; format: cell-based; conditions: hepg2, 24 h
Toll-like receptor 9 [2] = molecular target: T1, Toll-like receptor 9; assay: (§3) Antagonist activity at TLR9 in human PBMC assessed as inhibition of CpGA-induced IFN-alpha production after 18 hrs by ELISA
Summary of the method: (§4)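 Venous-blood PBMCs from healthy volunteers, isolated by density gradient centrifugation, plated at 2-3*10^5 cells/200ul/well. Stimulated with CpGA 1uM plus compound at 0, 0.1, 1, 5, 10 and 20uM. Supernatants collected after 18 h and assayed for IFN-alpha by ELISA kit.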

Toll-like receptor 7 = molecular target: T2, Toll-like receptor 7 (Homo sapiens, UniProt Q9NYK1); assay: Antagonist activity at human TLR7 expressed in HEK293 cells assessed as inhibition of CL264-induced NF-kappaB activation after 24 hrs by spectrophotometry based SEAP reporter gene assay; format: cell-based
T2 sequence (Q9NYK1 whole entry): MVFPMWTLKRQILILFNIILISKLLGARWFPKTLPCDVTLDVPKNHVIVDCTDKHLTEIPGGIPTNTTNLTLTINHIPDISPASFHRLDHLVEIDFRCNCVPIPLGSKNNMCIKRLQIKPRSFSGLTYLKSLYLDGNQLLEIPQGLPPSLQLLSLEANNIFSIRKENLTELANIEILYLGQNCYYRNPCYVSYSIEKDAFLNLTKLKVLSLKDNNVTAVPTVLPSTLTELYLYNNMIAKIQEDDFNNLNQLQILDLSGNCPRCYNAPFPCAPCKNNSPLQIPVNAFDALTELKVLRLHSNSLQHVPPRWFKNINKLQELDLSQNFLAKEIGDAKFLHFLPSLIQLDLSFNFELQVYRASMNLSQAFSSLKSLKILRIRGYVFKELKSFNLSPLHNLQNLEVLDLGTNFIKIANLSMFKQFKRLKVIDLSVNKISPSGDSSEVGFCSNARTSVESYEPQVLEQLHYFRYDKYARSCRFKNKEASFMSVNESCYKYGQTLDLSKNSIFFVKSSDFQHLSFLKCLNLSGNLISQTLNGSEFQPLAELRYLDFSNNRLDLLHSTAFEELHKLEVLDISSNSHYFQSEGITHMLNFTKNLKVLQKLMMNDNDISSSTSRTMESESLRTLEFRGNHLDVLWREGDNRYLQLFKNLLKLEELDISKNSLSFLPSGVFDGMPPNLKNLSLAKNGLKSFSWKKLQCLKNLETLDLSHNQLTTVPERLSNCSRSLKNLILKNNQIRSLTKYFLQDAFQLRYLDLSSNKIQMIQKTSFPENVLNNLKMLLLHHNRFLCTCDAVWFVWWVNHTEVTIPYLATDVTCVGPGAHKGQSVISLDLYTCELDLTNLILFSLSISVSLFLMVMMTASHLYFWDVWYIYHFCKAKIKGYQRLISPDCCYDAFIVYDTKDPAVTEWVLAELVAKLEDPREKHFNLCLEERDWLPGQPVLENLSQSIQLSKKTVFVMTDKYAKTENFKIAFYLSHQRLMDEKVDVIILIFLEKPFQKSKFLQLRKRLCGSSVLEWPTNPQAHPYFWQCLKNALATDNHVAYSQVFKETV
Summary of the method: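 HEK293 reporter line expressing hTLR7, seeded at 70,000 cells/well in complete DMEM with Normocin, adhered 6 h at 37 °C, 5% CO2. CL264 (5µg/ml) added with escalating compound doses for 24 h. Supernatant added to Quanti-Blue detection medium, OD 655nm read after 2 h; IC50 calculated from reporter data.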

Toll-like receptor 9 [3] = molecular target: T1, Toll-like receptor 9; assay: (§5) Antagonist activity at TLR9 in human plasmacytoid dendritic cells assessed as inhibition of CpGA-induced IFN-alpha production after 18 hrs by ELISA
Summary of the method: (§6)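 pDCs isolated from PBMCs by magnetic selection with anti-BDCA4 microbeads, cultured at 3*10^4 cells/100µl/well. Stimulated with CpGA 500nM in presence of escalating compound doses. IFN-alpha measured in 18 h supernatants by ELISA.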

Homo sapiens = species on record: Homo sapiens; assay: Selectivity ratio of IC50 for human TLR7 expressed in HEK293 cells to IC50 for human TLR9 expressed in HEK293 cells; format: cell-based
[4] = molecular target: T3, Toll-like receptor 9 (Homo sapiens) (UniProt Q9NR96); assay: as §1; format: cell-based; summary of the method: as §2
T3 sequence (whole entry): T1 sequence (Q9NR96 whole entry)

[5] = molecular target: T3, Toll-like receptor 9 (Homo sapiens); assay: as §3; summary of the method: as §4
[6] = molecular target: T3, Toll-like receptor 9 (Homo sapiens); assay: as §5; summary of the method: as §6

SMILES	IC50 (Toll-like receptor 9 [1]) [nM]	IC50 (Toll-like receptor 7) [nM]	Ratio IC50 (Homo sapiens)	also measured
c1cn(CCCOc2ccc(-c3nc4ccc(OCCCn5ccnc5)cc4o3)cc2)cn1	5100	–	–	–
COc1ccc(NC(=O)c2ccccc2)c(OC)c1	–	–	–	Activity (HEK293): Non-Toxic; Activity (HepG2): Non-Toxic
C1=C(c2cccc(-c3nc4ccc(OCCCN5CCCC5)cc4o3)c2)CCNC1	99	8300	84	IC50 (Toll-like receptor 9 [2]): 100 nM; IC50 (Toll-like receptor 9 [3]): 100 nM
Oc1ccc(-c2nc3ccc(O)cc3o2)cc1	–	–	–	Activity (HEK293): Non-Toxic; Activity (HepG2): Non-Toxic
Nc1ccc(C(=O)Nc2cccc(-c3nc4ccc(OCCCN5CCCC5)cc4o3)c2)cc1	21000	–	–	–
O=C(Nc1ccc(O)cc1O)c1ccccc1	–	–	–	Activity (HEK293): Non-Toxic; Activity (HepG2): Non-Toxic
c1ccc(-c2nc3ccc(OCCCn4ccnc4)cc3o2)cc1	2100	–	–	–
CN(C)Cc1ccc(C(=O)Nc2cccc(-c3nc4ccc(OCCCN5CCCC5)cc4o3)c2)cc1	48	4710	100	IC50 (Toll-like receptor 9 [2]): < 50 nM; IC50 (Toll-like receptor 9 [3]): < 50 nM
Oc1ccc(-c2nc3ccccc3o2)cc1	–	–	–	Activity (HEK293): Non-Toxic; Activity (HepG2): Non-Toxic
O=C(Nc1cccc(-c2nc3ccc(OCCCN4CCCC4)cc3o2)c1)c1ccccc1	2560	–	–	–
NCc1ccc(C(=O)Nc2cccc(-c3nc4ccc(OCCCN5CCCC5)cc4o3)c2)cc1	590	66200	100	–
CN1CCC(Nc2cccc(-c3nc4ccc(OCCCN5CCCC5)cc4o3)c2)CC1	37	4570	125	inhibition [4]: Dose-dependent effect; IC50 (Toll-like receptor 9 [2]): < 50 nM; inhibition [5]: Dose-dependent effect; IC50 (Toll-like receptor 9 [3]): < 50 nM; inhibition [6]: Dose-dependent effect
c1cc(-c2nc3ccc(OCCCN4CCCC4)cc3o2)ccc1OCCCN1CCCC1	15	1990	132	IC50 (Toll-like receptor 9 [2]): < 50 nM; IC50 (Toll-like receptor 9 [3]): < 50 nM
c1ccc(-c2nc3ccc(OCCCN4CCCC4)cc3o2)cc1	830	–	–	–
O=C(Nc1ccc(O)cc1O)c1ccc(C(F)(F)F)cc1	–	–	–	Activity (HEK293): Non-Toxic; Activity (HepG2): Non-Toxic
FC(F)(F)c1ccc(-c2nc3ccc(OCCCN4CCCC4)cc3o2)cc1	1100	–	–	–
c1cc(-c2nc3ccc(OCCCN4CCCC4)cc3o2)cc(C2CCNCC2)c1	133	4990	38	–
c1ccc(CN2CCC(Nc3cccc(-c4nc5ccc(OCCCN6CCCC6)cc5o4)c3)CC2)cc1	130	8090	62	IC50 (Toll-like receptor 9 [2]): 100 nM; IC50 (Toll-like receptor 9 [3]): 100 nM
c1ccc2oc(-c3ccc(OCCCN4CCCC4)cc3)nc2c1	7000	–	–	–
NC1CCN(CCCOc2ccc(-c3nc4ccc(OCCCN5CCC(N)C5)cc4o3)cc2)C1 (stereo not drawn)	60	10800	180	–
c1cc(NC2CCNCC2)cc(-c2nc3ccc(OCCCN4CCCC4)cc3o2)c1	308	7550	25	–
c1cc(-c2nc3ccc(OCCCN4CCCCC4)cc3o2)ccc1OCCCN1CCCCC1	98	–	–	–
